From PubChem BioAssay
T cruzi repl: T. cruzi replication inhibition | T. cruzi beta-gal in NIH3T3, luminescence, 90 h | inhibition, % (test concentration not listed) | hit rate 1.4% among 300,000;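 active = mean inhibition across valid replicates above about 55%, limit read from the data; inconclusive = mean below that limit but half or more replicates reach it; inactive = mean below it, under half of replicates reach it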;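 also: signal also drops with host cell toxicity which is not excluded here; 0% = plate median of DMSO wells and 100% = zero luminescence signal; higher percent means less beta-gal luminescence so fewer parasites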
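Material: NIH/3T3 host cells with β-galactosidase reporter T. cruzi; Input: 5,000 host fibroblasts per well; Medium: DMEM, 2% fetal bovine serum; Compound: 50 nL DMSO compound solution per well; Schedule: 3 h host attachment, then at least 90 h co-culture; Detection: luminescent β-galactosidase signal after 60 min lysis.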
HSF1 activator: increases HSF-1 driven luciferase reporter signal | NIH3T3-HGL HSF-1 luciferase reporter, MG132, 8 h; 100% = twice DMSO control signal | activation, % at 9 µM | hit rate 1.7% among 300,000;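 active = mean replicate activation of at least 50% with a set share of replicates each reaching 50%; inconclusive = only one of those two conditions met; inactive = mean below 50% and too few replicates reaching it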;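 also: 0% = median of the neutral control wells and 100% = twice that signal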
Calb FLC: affects C. albicans growth with fluconazole. C. albicans CaCi-2 + fluconazole, Alamar Blue growth, 48 h. growth inhibition, % (test concentration not listed). hit rate 0.57% among 300,000;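 active = growth inhibition above about 58% in most replicates, limit read from the data, passing the limit was not always enough; inconclusive = exactly half the replicates above a set limit; inactive = most replicates below a set limit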;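 also: all wells also contain fluconazole at 8 µg/ml as a sub-toxic cotreatment; 0% = median of DMSO wells and 100% = median of geldanamycin control wells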
HIF activator: HIF pathway transcriptional activation. U2OS HRE-luciferase reporter, luminescence; normalized: DMSO 0%, desferrioxamine 100%. activation, % at 7.5 µM (by protocol). hit rate 0.32% among 300,000;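 active = mean activation of at least 10% of the iron chelator positive control signal, with at least half of replicates also reaching 10%; inconclusive = mean and replicate majority disagree about reaching 10%; inactive = mean and most replicates under 10%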
HSF1 inh: HSF1 inhibition; NIH3T3-HGL HSE-luciferase, MG132-induced, luminescence 8 h; stronger effect = lower value; hit rate 0.77% among 300,000; activity change, negative = inhibition, % at 7.5 µM (by protocol);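 active = more than half of replicate wells show activity change below -50%, luminescence cut by over half; inconclusive = some wells, but at most half, below -50%; inactive = no replicate well below -50%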;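 also: luciferase reports HSF-1 transcriptional activity via heat shock element; 0% = median of DMSO wells and -100% = zero luminescence signal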
* = called active by the depositor; ? = inconclusive; · = no result given. Only some compounds are listed: those with a hit (about 4.4% of all), similar ones and a draw of the others.

SMILES | T cruzi repl | HSF1 activator | Calb FLC | HIF activator | HSF1 inh
Cc1ccc2oc(=O)n(CCCOc3ccccc3C)c2c1 | -3 | 23 | -1 | 1 | 13
COCCn1c(SCc2nc3ccccc3s2)nc2ccccc21 | 1 | 77* | 8 | 2 | 41
Cc1c(Cl)ccc(S(=O)(=O)Nc2cccnc2)c1Cl | 1 | 1 | 77* | 1 | -3
Cn1c(O)c(C=Nc2ccc(Br)cc2)sc1=O | -3 | 58* | -28 | 3 | 24
CC(C)(C)NS(=O)(=O)c1ccc(NC(=O)c2cc(-c3ccccc3)nc3ccccc23)cc1 | 59* | 23 | -4 | 0 | 9
CC(NCCc1ccc(S(N)(=O)=O)cc1)C(=O)NCCc1ccc(F)cc1 (stereo unspecified) | -21 | -18 | -8 | -3 | -4
CC(C)c1nc(SCC(=O)Nc2nc3c(s2)CCCC3)c2ccccc2n1 | 35 | 10 | -11 | 0 | 8
CCc1cc2c(=O)c(-c3ccc4c(c3)OCCO4)coc2c(CN2CCCCC2C)c1O (stereo unspecified) | 56* | 2 | 30 | 0 | 4
CCCP(=O)(CCC)CCP(=O)(c1ccccc1)c1ccccc1 | -11 | -11 | -34 | -2 | 4
O=[N+]([O-])c1ccc(N/N=C/c2c[nH]c3ccccc23)cc1 | 5 | 155* | -15 | 2 | 103
COc1ccc(-c2nnc3n(CCc4ccccc4)c(=O)c4ccccc4n23)cc1OC | 9 | 9 | 33 | 0 | -1
CCn1c(=S)[nH]c2cc(S(=O)(=O)N3CCCCC3)ccc21 | 12 | 36 | 19 | · | 18
Cc1ccc(-c2c[n+](Cc3ccc(Cl)cc3)c3n2CCC3)cc1 | 61* | 28 | 20 | 0 | -3
Cc1cccc(-c2noc(CN(C)C(=O)c3ccc4c(c3)OCO4)n2)c1 | 9 | 17 | -1 | 1 | 0
COc1ccc(-c2noc(COc3ccc4c(c3)OCO4)n2)cc1 | 8 | -6 | 1 | 0 | -4
CN(C(=O)CO/N=C/c1ccc(OC(F)F)cc1)C1CCS(=O)(=O)C1 (stereo unspecified) | -9 | 2 | 10 | 0 | 6
Cc1nn(Cc2ccc(Cl)c(Cl)c2)c(C)c1NC(=O)c1cn(-c2ccccc2)nc1-c1ccccc1 | 61* | 12 | 4 | 0 | 8
CCOC(=O)COc1ccc(Br)cc1/C=C\c1[nH]c(=O)[nH]c(=O)c1[N+](=O)[O-] | -22 | 13 | -9 | 0 | 7
COc1ccc(/C=C/C(=O)c2cc(F)ccc2OC(=O)c2ccccc2OC)cc1OC | 46 | 69* | 25 | 5 | 64
O=C(CCNC(=O)c1ccc(Br)cc1)Nc1nccs1 | 3 | 4 | 112* | 0 | 4
CCC(COC)NC(=O)CCc1nnc(Cc2cccc(C(F)(F)F)c2)o1 (stereo unspecified) | -4 | 54* | 9 | 2 | 39
O=[N+]([O-])c1ccc(N/N=C/c2cn(-c3ccccc3)nc2-c2ccccc2)cc1 | 52 | 64* | -7 | 1 | 29
CN(CC(=O)N1CCCCCC1)S(=O)(=O)c1ccccc1 | 4 | 19 | -12 | 1 | 3
CCCCn1c(-c2cccc3ccccc23)nc2cc3[nH]c(=O)c(C(C)C)nc3cc21 | 63* | 37 | 1 | 0 | 16
Cc1cc2c(n1-c1ccc(Br)cc1)CC(C)(C)CC2=O | 58* | 4 | -7 | 0 | 3
SMILES | T cruzi repl | HSF1 activator | Calb FLC | HIF activator | HSF1 inh
O=C(COC(=O)CCc1nc2ccccc2c(=O)[nH]1)Nc1c(Cl)cccc1C(F)(F)F | -7 | -77 | 4 | 0 | -70*
Cc1onc(-c2ccccc2)c1C(=O)Nc1sc2c(c1C#N)CCC2 | -8 | -11 | 8 | 0 | -2
Cc1cc(C)c2cc(C(=O)N(C)C3CCN(C)CC3)[nH]c2c1 | 34 | 55* | 7 | 1 | 19
Cc1ccc(C)c(NC(=O)C2CC(O)CN2C(=O)OCc2ccccc2)c1 (stereo unspecified) | -7 | -22 | -1 | 1 | -5
COc1ccc(-c2nc(CN3CCCCC3c3cccnc3)c(C)o2)c(F)c1 (stereo unspecified) | 64* | 12 | 3 | -1 | -2
CCc1ccccc1NCC(=O)Nc1ccc(Cl)c(C(F)(F)F)c1 | -1 | 58* | -26 | 1 | 26
COCCn1nnnc1CN1CCC(NC(=O)c2ccc(Br)cc2)CC1 | -7 | 10 | 9 | -2 | -3
CCOc1ccc(NCC(=O)c2ccc(C)cc2)cc1 | 57* | -60 | -30 | 2 | -54*
CC(=NCCc1ccccc1)C1=C(O)CCC1=O | -7 | -55 | -7 | 1 | -41
CCOC(=O)N1CCN(C(=O)C(=O)c2cn(CC(=O)N3CCCCCC3)c3ccccc23)CC1 | 43 | 7 | -1 | 0 | 5
O=C(N/N=C(\Cc1ncc[nH]1)c1ccccc1)c1ccccc1 | 74* | 30 | ? | 25* | 9
CCOCc1nnc(NC(=O)C2c3ccccc3Oc3ccccc32)s1 | -14 | 7 | 0 | 0 | 2
Cc1cc(NCc2ccccc2)n2ncc(-c3ccccc3)c2n1 | 22 | 80* | 11 | 2 | 40
CCCOc1ccc(-c2csc(NC(=O)CN3C(=O)CCC3=O)n2)cc1 | -18 | 10 | 0 | 0 | -4
Brc1cccc(CNCc2ccncc2)c1 | 51 | 2 | 14 | 0 | -7
COc1ccccc1C(O)(C(=O)NNc1ccccc1C)c1ccccc1OC | 13 | 0 | -6 | 0 | 2
CCC(=O)Nc1ccc(/C=C(\C(C)=O)C(=O)c2ccccc2)cc1 | -11 | 30 | -2 | 1 | 11
Cc1noc(C)c1CSc1nc2sc(C)c(C)c2c(=O)n1-c1ccccc1 | 60* | 11 | 1 | 0 | 5
O=C(CSc1nnc(Cc2ccccc2)o1)Nc1cccc(F)c1 | 5 | 12 | 3 | -1 | 1
Cc1ccc(C(=O)CSc2ccccn2)cc1 | -14 | 53* | -2 | 1 | 31
CCN(CC)C(=O)Sc1cccc2cccnc12 | -22 | 2 | 4 | 0 | 4
CCOC(=O)/C(C#N)=C/c1cc(C)n(-c2ccc(Br)cc2)c1C | 3 | -14 | 2 | 0 | 0
CC1CCCN(CCCNC(=O)c2cc3c(Cl)nc4ccccc4c3s2)C1 (stereo unspecified) | 77* | 3 | -24 | 3 | -7
O=C(NCC1CCCO1)c1sc2cc(Cl)ccc2c1Cl (stereo unspecified) | 10 | 27 | -4 | 9.9* | 20
COc1ccc(NC(=O)c2sccc2C)cn1 | -15 | 70* | -3 | 1 | 36
Cc1ccc(C)c(N2CCN(S(=O)(=O)c3csc(C(N)=O)c3)CC2)c1 | 1 | 3 | 4 | 0 | -6
CCOc1ccccc1NC(=O)CN1C(=O)CSC(C)C1=O (stereo unspecified) | -10 | -8 | 6 | -1 | 4
Cc1cc(NCCCCO)n2c(nc3ccccc32)c1C#N | 4 | 0 | -15 | 0 | -1
Cc1ccc(C(=O)N(CCC2=CCCCC2)c2c(N)n(Cc3ccccc3)c(=O)[nH]c2=O)o1 | 3 | 0 | -5 | 1 | 4
